High-throughput results from PubChem.
An excerpt weighted towards active compounds, which were near 8.9% of everything screened.
HSV augment: increases HSV replication in cells; maximum fold increase; HSV replication augmentation in cells, fold increase; hit rate 0.005% among 220,000; AID 1956; in the data active = maximum fold increase above about 1.5; tested in PC3 cells
b-catenin transl: beta-catenin nuclear translocation modulation; nuclear translocation activity, % at 5 µM; HeLa beta-catenin nuclear translocation, immunofluorescence imaging; hit rate 0.3% among 190,000;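 active = nuclear translocation activity above 50% at 5 µM, with a well cell count of 50 or more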;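 note: per-cell ratio of nuclear to cytoplasmic median beta-catenin stain intensity; plate controls were DMSO negative control for no effect and GSK-3 inhibitor IX positive control for full effect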
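Test system: human HeLa cells, endogenous beta-catenin. Times: 24 h compound exposure, 37°C. Measured by: beta-catenin immunofluorescence imaging with DAPI.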
L major viab: Leishmania major promastigote growth inhibition; Leishmania major promastigotes, resazurin fluorescence viability; inhibition, % at 10 µM; hit rate 9% among 200,000; AID 1063; in the data active = inhibition above about 50%;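 note: promastigotes grown with compound for 44 hours at 28 °C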
Dynein cargo inh: blocks dynein driven cargo transport along microtubules; 3617.4 mouse cells, GR-EGFP nuclear translocation imaging; test concentration mostly 20 µM; stimulated with dexamethasone, 1 µM; hits give low values; z-score, hits read low; hit rate 0.47% among 220,000;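 active = plate z-score of nuclear minus cytoplasmic receptor signal below a set negative limit, without overly bright fluorescence or cell loss, cut at about -3.5 in these data, passing the limit was not always enough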;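 note: z-score of nuclear minus cytoplasmic ring GR-EGFP intensity difference per well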
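Buffer or medium: Induction medium lacking tetracycline, stripped serum | Also added: Dexamethasone agonist, 1.0 µM final, for 30 min | Timing: 48 h induction, 1 h compound, 30 min dex at 37 °C | Detection: Formaldehyde fixation, Hoechst nuclear stain, 10x automated fluorescence imaging | Measure: Nuclear versus cytoplasmic GR-EGFP signal, averaged per well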
MT stabilizer: stabilizes microtubules in HeLa cells. HeLa tubulin immunostaining HCS, 24 h; share of cells brighter than vehicle mean+2SD. % tubulin-high responders, % at 10 µM. hit rate 0.83% among 200,000;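 active = plate Z-score above 3 for both tubulin-high and condensed-nucleus cell shares, with cell loss under 80%, at 10 µM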;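 note: anti alpha tubulin signal scored within the nucleus-defined area of each cell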
Active calls of the source: *; i = inactive; ? = inconclusive; . = no result shown.

SMILES | HSV augment | b-catenin transl | L major viab | Dynein cargo inh | MT stabilizer
COc1cc(OC)c(-c2nn3c(-c4ccncc4)nnc3s2)cc1OC | . | -1 | . | . | .
Cc1cc(C)c2nc(/N=C(\N)NC(=O)c3ccccc3)nc(C)c2c1 | i | 2 | . | -1.2 | .
CC1Oc2ccccc2N(Cc2ccccc2Cl)C1=O (stereo not given) | i | 0 | 4 | -0.29 | 4
CC(C)CC(c1nnnn1Cc1ccccc1)N1CCN(C(=O)c2ccco2)CC1 (stereo not given) | i | -6 | 65* | 0.44 | 5
Cc1ccc(NC(=O)C(c2ccc(Cl)cc2)N2CCOCC2)cc1 (stereo not given) | i | . | 14 | 1.8 | 6
CCn1c(C)c(C)c2cc(C(=O)Nc3cccc(Cl)c3)ccc21 | i | 3 | 62* | -0.54 | 3
OC(COCC(F)(F)C(F)(F)C(F)(F)C(F)F)Cn1c2ccccc2c2ccccc21 (stereo not given) | i | 1 | 86* | 0.94 | 2
CCNC(=O)COc1cccc(C(=O)NCc2ccccc2)c1 | i | -1 | 51* | 0.14 | 2
Cc1cccc(NCc2ccccc2O)c1C | i | -1 | -3 | -2 | 4
CC(C)(C)c1ccc(C(=O)NC(=S)NCc2cccnc2)cc1 | . | -1 | 12 | 3.4 | 2
CC(=O)Nc1ccc(C(=O)N/N=C/c2cc(Br)cc(Br)c2O)cc1 | i | 8 | 25 | 2.1 | 4
O=C(c1ccco1)N1CCN(C(c2ccccc2Cl)c2nnnn2Cc2cccs2)CC1 (stereo not given) | i | -5 | 53* | -0.47 | 3
CCN(CC)C(=S)SCC(=O)NC12CC3CC(CC(C3)C1)C2 | i | -1 | -2 | -0.78 | 2
CCS(=O)(=O)Nc1ccc(C2=NN(C(=O)c3ccco3)C(c3ccc(C)cc3)C2)cc1 (stereo not given) | i | 4 | 74* | 0.19 | 2
CCOc1ccc(NC(=O)C2CCCN(S(=O)(=O)c3cccc4nsnc34)C2)cc1 (stereo not given) | i | 3 | -6 | -0.073 | 2
COC(=O)C(=Cc1ccc(-c2ccsc2C(=O)OC)o1)C(=O)OC | i | 0 | . | -3 | .
CCOC(=O)CC(=O)c1[nH]c(C)c(C(=O)OCC)c1C | i | 7 | 2 | 0.31 | 2
Cc1ccc(Nc2nnc(SCc3cc(=O)n4cc(C)ccc4n3)s2)cc1 | i | 0 | 68* | 0.55 | 1
COc1ccc(NS(=O)(=O)c2ccc(C)c(NC(=O)NC3CCCCC3)c2)cc1 | i | 0 | 99* | -0.18 | 5
CCOC(=O)N1CCN(C(=O)CSCC(=O)Nc2nc(-c3cccs3)cs2)CC1 | i | -2 | 79* | -0.67 | 3
S=c1[nH]nc(-c2cc(-c3ccsc3)n[nH]2)n1-c1cccc2ccccc12 | i | -3 | 75* | -0.54 | 3
CC(=O)C1=C(C)NC(SCC(=O)c2ccc(Cl)c(Cl)c2)=C(C#N)C1c1ccco1 (stereo not given) | i | 26 | 78* | -2.8 | 15
CCn1c2ccccc2c2cc(NC(=O)COC(=O)c3cccc(S(=O)(=O)NC)c3)ccc21 | i | 3 | 66* | 0.45 | 4
C=C1CC(C(=O)N/N=C/c2ccc(O)cc2)C1 | i | . | -3 | 0.3 | 6
COC(=O)C1=CN(Cc2ccc(OC)cc2)C=C(C(=O)OC)C1c1cccs1 | i | -1 | 100* | 0.51 | 2
SMILES | HSV augment | b-catenin transl | L major viab | Dynein cargo inh | MT stabilizer
C#CCOCCOCCOCCNc1nc(N2CCN(C(=O)C([C@@H](C)CC)n3cc(C(N)CC(C)C)nn3)CC2)nc(N2CCN(C(=O)[C@H](CCC(=O)O)n3cc(C(N)Cc4ccc(O)cc4)nn3)CC2)n1 (stereo not given in full) | i | -1 | -5 | 1.6 | 4
COCCn1c(C(=O)N2CCCC2)cc2c1C[C@H]1CN(C(=O)c3ccccc3)[C@@](Cc3ccc(F)cc3)(C(=O)OC)[C@@H]21 | i | . | 17 | -0.53 | 2
O=C(CCCN1CCC(c2ccccc2)C1)c1ccc2c(c1)OCCO2 (stereo not given) | i | -8 | 95* | -1.4 | 4
O=c1c2ccc(Cl)cc2nc(-c2cccc(C(F)(F)F)c2)n1O | i | 4 | 99* | -0.16 | 1
CCCC(c1nnnn1CS(=O)(=O)c1ccc(C)cc1)N1CCN(c2ccccc2)CC1 (stereo not given) | i | . | 5 | -0.14 | 2
O=C1/C(=C\c2cccnc2)Sc2ccccc21 | i | -2 | 100* | 0.069 | 3
O=C(NCCCCc1ccccc1)c1ccc(Br)o1 | i | 0 | 0 | -0.79 | 4
CC(c1cccnc1)N(C(=O)Nc1ccccc1)C1CCCCC1 (stereo not given) | i | -1 | 78* | 0.1 | 7
CCC(=O)NC(=S)NNC(=O)c1ccc([N+](=O)[O-])cc1 | i | 0 | 97* | 0.98 | 4
COc1cc(SC#N)ccc1N=Cc1c(C)[nH]n(-c2ccc(C)cc2C)c1=O | i | 0 | 56* | -0.7 | 2
COc1cc(CN2CC(=O)N(c3ccc(C)cc3)C2=S)cc(OC)c1OC | i | -2 | 82* | 0.13 | 2
Cc1ccc(NC(=O)C2(NC(=O)c3ccccn3)CCCCC2)cc1Br | i | 0 | 58* | -0.022 | 9
CCn1c2ccccc2c2cc(/C=N/O)ccc21 | i | -1 | -4 | -0.63 | 5
O=C(Nc1ccccc1)N1CCN(Cc2ccc3c(c2)OCO3)CC1 | i | -6 | -3 | 0.11 | 2
CCOC(=O)c1ccc(NC(=S)N(CCCN2CCCC(C)C2)Cc2ccco2)cc1 (stereo not given) | i | 0 | 99* | -0.2 | 2
Cc1cc(C)cc(NC(=S)NC2CC3CCCC(C2)N3CC(C)C)c1 (stereo not given) | i | -1 | 37 | -0.77 | 3
COc1cc(CNC2CCCC2)cc(Br)c1OCC(=O)Nc1ccccc1C | i | 1 | 99* | -0.48 | 2
O=C(C1=C[C@@H](c2ccc3c(c2)OCO3)C[C@@H](OCc2ccc(CO)cc2)O1)N1CCOCC1 | i | -3 | 7 | -1.4 | 2
COc1ccc(-n2c(COc3cccc4ccccc34)nnc2SCC#N)cc1 | i | -1 | 55* | 1.9 | 5
COC(=O)Cc1cc(=O)[nH]c(/N=C(\N)Nc2ccc(C)cc2)n1 | i | . | 2 | -1.1 | 3
CNC(=O)COC(=O)c1ccc(OCC(=O)Nc2ccccc2OC)c(OC)c1 | i | 2 | -1 | 0.021 | 4
Cc1cc(N2CCN(C)CC2)ccc1NC(=O)c1c2c(nc3ccccc13)CCN(Cc1ccccc1)C2 | . | -3 | 100* | 1.1 | 3
CC(C)C(NC(=O)C12CC3CC(CC(C3)C1)C2)C(=O)O (stereo not given) | i | -6 | 52* | 0.76 | 2
C=C(C)C1CC=C(CN2CCC(O)CC2)CC1 (stereo not given) | i | . | 93* | -1.3 | 2
CCCCNC(=S)Nc1cc(S(=O)(=O)N2CCCCC2)ccc1C | i | 0 | . | 0.34 | .
COc1cc(OC)cc(C(=O)NNC(=O)c2ccccc2Br)c1 | i | -2 | -4 | 1 | 10
Oc1ccc(C=Nc2ccc3ncccc3c2)c(O)c1 | ? | -1 | 93* | -0.67 | 3
